From ChEMBL document CHEMBL1126569, “Nucleosides and nucleotides. 123. Synthesis of 1-(2-deoxy-2-isocyano-beta-D-arabinofuranosyl)cytosine and related nucleosides as potential antitumor agents” (J Med Chem, 1993)

Assays:
[1] = tested on: Mus musculus; experiment: In vivo percent inhibition of Lewis Lung Carcinoma cell line in mice at 200 mg/Kg per day (p<0.001) compared with ara-C; format: functional
Method in brief: (§1)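 A 2-mm cube of LLC was implanted s.c. in the backs of 9-week-old male BDF1 mice on day 0, with 7 mice per dose group. Drug in saline was given i.p. once daily on days 1–5 at 0.1 mL/10 g body weight. Tumor weight was measured on day 17. Percent inhibition compares the mean tumor weight of treated mice with vehicle-only controls.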

[2] = tested on: Mus musculus; experiment: Mean body weight change on 17th day at a dose of 100 mg/kg/day; format: functional
Method in brief: (§2)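 LLC fragments were implanted s.c. into male BDF1 mice aged 9 weeks on day 0, with seven animals per dose. Drug dissolved in saline was given intraperitoneally once a day for 5 days, days 1–5. Mean body weight change was recorded on day 5 and on day 17 and compared with saline-vehicle controls.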

[3] = tested on: Mus musculus; experiment: Tested for in vivo antitumor activity against Lewis Lung Carcinoma cell line in mice and tumor weight change at 200 mg/Kg per day; format: functional; method in brief: as §1
[4] = tested on: Mus musculus; experiment: Tested in vivo for antitumor activity against Lewis Lung Carcinoma cell line in mice and tumor weight change at 100 mg/Kg per day; format: functional; method in brief: as §1
[5] = tested on: Mus musculus; experiment: Mean body weight change on 5th day at a dose of 200 mg/kg/day; format: functional; method in brief: as §2
[6] = tested on: L1210; experiment: Tested in vitro for cytotoxicity against leukemia L1210 cell line in mouse; format: functional, cell-based
Method in brief: (§3)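 Cells were grown in RPMI 1640 with 10% FCS, and the L1210 medium also had 2-mercaptoethanol added. Compound was dissolved in Ca/Mg-free Dulbecco's PBS or saline, diluted in culture medium and applied for 72 h in a CO2 incubator. Cells were fixed in 0.1% glutaraldehyde and stained with 0.01% crystal violet. Dye was extracted in 50% EtOH–25 mM NaH2PO4 and OD read. IC50 is the concentration giving 50% reduction of optical density.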

[7] = tested on: Mus musculus; experiment: In vivo percent inhibition of Lewis Lung Carcinoma cell line in mice at 100 mg/Kg per day (p<0.001) compared with ara-C; format: functional; method in brief: as §1
[8] = tested on: KATO III stomach cancer cell line; experiment: Tested in vitro for cytotoxicity against KATO III human stomach adenocarcinoma cell line; format: functional, cell-based; method in brief: as §3
[9] = tested on: Lewis lung carcinoma cell line; experiment: Tested in vitro for cytotoxicity against LLC Lewis lung carcinoma cell line; format: functional, cell-based; details: Mus musculus; method in brief: as §3
[10] = tested on: Mus musculus; experiment: Mean body weight change on 17th day at a dose of 200 mg/kg/day; format: functional; method in brief: as §2
[11] = tested on: Mus musculus; experiment: Mean body weight change on 5th day at a dose of 100 mg/kg/day; format: functional; method in brief: as §2
[12] = tested on: KB; experiment: Tested in vitro for cytotoxicity against KB human oral epidermoid carcinoma cell line; format: functional, cell-based; method in brief: as §3
[13] = tested on: KATO III stomach cancer cell line; experiment: tested for in vitro cytotoxicity against KATO III human stomach adenocarcinoma cell line; format: functional, cell-based; method in brief: as §3
[14] = tested on: KB; experiment: tested in vitro for cytotoxicity against KB human oral epidermoid carcinoma cell line; format: functional, cell-based; method in brief: as §3
[15] = tested on: L1210; experiment: tested in vitro for cytotoxicity against L1210 leukemia cell line in mouse; format: functional, cell-based; method in brief: as §3
[16] = tested on: Lewis lung carcinoma cell line; experiment: tested for in vitro cytotoxicity against LLC Lewis lung carcinoma cell line; format: functional, cell-based; details: Mus musculus; method in brief: as §3
[17] = tested on: Mus musculus; experiment: In vivo percent inhibition of Lewis Lung Carcinoma cell line in mice at 100 mg/Kg per day (p<0.001) compared with NCDAC; format: functional; method in brief: as §1
[18] = tested on: L1210; experiment: Tested in vitro for cytotoxicity against L1210 leukemia cell line in mouse
[19] = tested on: Mus musculus; experiment: Tested for in vivo antitumor activity against Lewis Lung Carcinoma cell line in mice and tumor weight change at 100 mg/Kg per day; format: functional; method in brief: as §1
[20] = tested on: KATO III stomach cancer cell line; experiment: Tested for in vitro cytotoxicity against KATO III human stomach adenocarcinoma cell line; format: functional, cell-based; method in brief: as §3
[21] = tested on: KB; experiment: Tested for in vitro cytotoxicity against KB human oral epidermoid carcinoma cell line; format: functional, cell-based; method in brief: as §3
[22] = tested on: Lewis lung carcinoma cell line; experiment: Tested for in vitro cytotoxicity against LLC Lewis lung carcinoma cell line; format: functional, cell-based; details: Mus musculus; method in brief: as §3
[23] = tested on: Mus musculus; experiment: In vivo percent inhibition of Lewis Lung Carcinoma cell line in mice drug at 200 mg/Kg per day (p<0.001) compared with NCDAC; format: functional; method in brief: as §1

Compound: [C-]#[N+][C@@H]1[C@H](n2ccc(N)nc2=O)OC(CO)[C@@H]1O (stereo partly drawn)
- Inhibition ratio [1]: 60.6%
- Weight change [2]: 2
- Tumor weight [3]: 1.09 g
- Tumor weight [4]: 1.08 g
- Weight change [5]: 0.2
- IC50 [6]: 12.6 µM
- Inhibition ratio [7]: 61%
- IC50 [8]: 90 µM
- IC50 [9]: 4.9 µM
- Weight change [10]: 2.1
- Weight change [11]: 0.4
- IC50 [12]: 7.9 µM

Compound: [C-]#[N+][C@@H]1[C@H](n2ccc(=O)[nH]c2=O)OC(CO)[C@@H]1O (stereo partly drawn)
- IC50 [13]: > 100 µM
- IC50 [14]: 36.8 µM
- IC50 [15]: 34 µM
- IC50 [16]: > 100 µM

Compound: Nc1ccn([C@@H]2O[C@H](CO)[C@@H](O)[C@@H]2O)c(=O)n1 [CYTARABINE]
- Inhibition ratio [17]: 83%
- Weight change [2]: 0.8
- IC50 [18]: 0.12 µM
- Tumor weight [3]: 0.34 g
- Tumor weight [19]: 0.47 g
- Weight change [5]: -0.1
- IC50 [20]: 0.3 µM
- IC50 [21]: 0.64 µM
- IC50 [22]: 5.6 µM
- Weight change [10]: 0.7
- Weight change [11]: -0.4
- Inhibition ratio [23]: 87.7%
